b-catenin transl: modulators of beta-catenin nuclear translocation; actives 0.3% (n = 190,000); nuclear translocation activity, % at 5 µM; HeLa beta-catenin nuclear translocation, immunofluorescence imaging; AID 1665;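 active = nuclear translocation activity above 50% at 5 µM, with a well cell count of 50 or more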;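 also: per-cell ratio of nuclear to cytoplasmic median beta-catenin stain intensity; plate controls were DMSO negative control for no effect and GSK-3 inhibitor IX positive control for full effect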
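Assay system: human HeLa cells, native beta-catenin; doses: 5 µM primary, 0.02–20 µM confirmation; incubation: compound treatment 24 h, 37°C, 5% CO2; technique: fluorescence imaging of beta-catenin antibody stain plus DAPI; measure: % activation, nuclear-to-cytoplasmic median beta-catenin signal ratio per cell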
Yeast life ext: extends the lifespan of yeast. S. cerevisiae growth with nicotinamide, OD615; deaD strain in restrictive glucose medium. inhibition of the nicotinamide effect, % at 10 µM. actives 0.68% (n = 130,000). AID 775;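 active = inhibition above a set limit, placed 3 SD over the median of all compounds, cut at about 26% in these data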;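 also: 0% = nicotinamide-treated wells and 100% = cells grown without nicotinamide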
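Material: Modified budding yeast, DeaD strain | Medium: Restrictive glucose medium | Probe or stimulus: 1.5 mM nicotinamide | Dosing: Single dose 10 µM compound, 0.25% DMSO | Times: 48 h at 30 °C | Technique: OD615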
MT stabilize HCS: stabilizes microtubules in HeLa cells; HeLa tubulin immunostaining HCS, 24 h; share of cells brighter than vehicle mean+2SD; actives 0.83% (n = 200,000); AID 2205; % tubulin-high responders, % at 10 µM;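 active = plate Z-score above 3 for both tubulin-high and condensed-nucleus cell shares, with cell loss under 80%, at 10 µM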;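 also: anti alpha tubulin signal scored within the nucleus-defined area of each cell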
Yeast growth inh: yeast BB579 growth reduction in restrictive medium | S. cerevisiae BB579 growth, OD615, 48 h | inhibition, % at 10 µM | actives 0.51% (n = 140,000) | AID 804;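 active = inhibition above a set limit, 3 SD over the mean compound inhibition, cut at about 44% in these data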
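Assay system: S. cerevisiae DeaD strain BB579 yeast. Medium: CSMM-D restrictive synthetic medium containing dextrose (glucose). Times: 4 h cell preincubation, 48 h compound exposure, 30 °C humidified. Signal: OD615 turbidity measurement. Benchmarks: positive control amphotericin B 10 µg/mL.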
RAM inhibit: blocks the yeast RAM network. S. cerevisiae dse1pr::URA3 reporter, 5-FOA growth OD615, 2 d; analog-sensitive cbk1-as2 kinase mutant strain. inhibition, % at 50 µM. AID 868. actives 1.8% (n = 190,000);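 active = inhibition above a set limit, 3 SD over mean compound inhibition, cut at about 8.4% in these data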;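 also: 0% = DMSO-only wells with no growth and 100% = 10 µM 1-NA-PP1 full growth; inhibition rescues growth on 5-FOA so higher OD means more RAM inhibition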
Efa HMGR inh: inhibitors of class II HMG-CoA reductase from Enterococcus faecalis. purified E. faecalis HMGR, NADPH absorbance 340 nm kinetic. inhibition, % at 10 µM. actives 0.41% (n = 190,000). AID 1066;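 active = inhibition above a set limit, the median over all tested compounds plus 3 SD, cut at about 9.5% in these data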;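 also: enzyme runs in reverse so mevalonate oxidation gives rising NADPH absorbance; 0% = complete reaction with DMSO and 100% = background rate lacking mevalonate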
Active calls of the source: *. Compounds with a hit are over-represented: about 3.5% of the library has one in this group of screens.

What do the screens show for `N#CCCn1cc(C(=O)N2CCCCC2)c(-c2cccc([N+](=O)[O-])c2)n1`?
b-catenin transl: -1; MT stabilize HCS: 4; RAM inhibit: -1; Efa HMGR inh: -3

What do the screens show for `Cc1cc(C)n(C(=O)COc2ccccc2C)n1`?
b-catenin transl: 2; MT stabilize HCS: 4; Yeast growth inh: -55; RAM inhibit: 0; Efa HMGR inh: 13*

Results for CC(C)(C)NC(=O)C(c1c[nH]c2ccccc12)N(C(=O)Cn1nnc(-c2ccc(Cl)cc2)n1)c1ccccc1F (stereo not drawn) ?
b-catenin transl: -2; Yeast life ext: -3; MT stabilize HCS: 3; Yeast growth inh: -41; RAM inhibit: 4; Efa HMGR inh: -7

Results for CCN(CC)CC(=O)Nc1ccc(-c2ccc(NC(=O)CN(CC)CC)c(OC)c2)cc1OC ?
b-catenin transl: 0; MT stabilize HCS: 4; RAM inhibit: 3; Efa HMGR inh: -3

How did Cc1ccc(O)c(C(=O)CC(=O)c2cccc(F)c2)c1 do in these assays?
b-catenin transl: 0; Yeast life ext: -4; MT stabilize HCS: 6; Yeast growth inh: 51*; RAM inhibit: 0; Efa HMGR inh: -2

How did COc1cc(NC(=O)CSc2ncnc3scc(-c4ccccc4)c23)c(C(=O)O)cc1OC do in these assays?
b-catenin transl: 1; MT stabilize HCS: 3; RAM inhibit: 7; Efa HMGR inh: -7

What do the screens show for `COCCn1c(C(C)C)nc2ccccc21`?
b-catenin transl: 0

What do the screens show for `O=C(NCCC(c1ccccc1)c1ccccc1)c1ccc(Br)o1`?
b-catenin transl: -4; Yeast life ext: -4; MT stabilize HCS: 3; Yeast growth inh: -32; RAM inhibit: 10*; Efa HMGR inh: -7

How did Cc1cc(=O)c2cccc(Br)c2[nH]1 do in these assays?
b-catenin transl: -3; MT stabilize HCS: 3; Yeast growth inh: -30; RAM inhibit: 2; Efa HMGR inh: 12*

Results for CC[C@H](C)[C@H](NC(N)=O)C(=O)Nc1ccccc1F ?
b-catenin transl: -1; MT stabilize HCS: 1; RAM inhibit: -1; Efa HMGR inh: -1

How did CCc1ccc(N(C(=O)Cc2cccs2)C(C(=O)NC2CCCCC2)c2cn(C)nc2C)cc1 (stereo not drawn) do in these assays?
Yeast life ext: 7; MT stabilize HCS: 2; Yeast growth inh: -55; RAM inhibit: 8.5*; Efa HMGR inh: -2

How did O=C(NNC(=O)c1ccc2nonc2c1)Nc1ccc(Cl)cc1 do in these assays?
b-catenin transl: 0

How did CCn1c(=O)cc(OCC(=O)NCCc2cccc(C)c2)c2ccccc21 do in these assays?
b-catenin transl: 1; MT stabilize HCS: 2; RAM inhibit: 4; Efa HMGR inh: -6

Results for CCOC(=O)c1c(C)oc2c1c(C=NCC1CCCO1)c(O)c1ccccc12 (stereo not drawn) ?
b-catenin transl: -1; Yeast life ext: 29*; MT stabilize HCS: 4; Yeast growth inh: -62; RAM inhibit: 6; Efa HMGR inh: -2

Results for Cc1csc2c(N3CCN(C(=O)Nc4ccc(OC(F)(F)F)cc4)CC3)ncnc12 ?
b-catenin transl: -1

Results for O=C(CC(c1ccccc1)c1ccccc1)Nc1ccc(Cl)cn1 ?
b-catenin transl: -4; Yeast life ext: -13; MT stabilize HCS: 53*; Yeast growth inh: -21; RAM inhibit: 1; Efa HMGR inh: -4

What do the screens show for `NC(=S)NNC(=O)c1cccc(Br)c1`?
b-catenin transl: 0; MT stabilize HCS: 2; RAM inhibit: 2; Efa HMGR inh: 17*

How did Cc1cc(C)n(CC(O)COc2ccccc2C)n1 (stereo not drawn) do in these assays?
b-catenin transl: 1; MT stabilize HCS: 2; RAM inhibit: 1; Efa HMGR inh: 12*

What do the screens show for `N=C1C(c2nc3ccccc3s2)=C(O)CN1c1ccccc1`?
b-catenin transl: 0; MT stabilize HCS: 28*; RAM inhibit: 6; Efa HMGR inh: 0

What do the screens show for `Cn1c(=O)c(=O)n(C)c2cc(S(=O)(=O)N3CCN(Cc4ccccc4)CC3)ccc21`?
b-catenin transl: -1; Yeast life ext: 88*; MT stabilize HCS: 3; Yeast growth inh: -17; RAM inhibit: 1; Efa HMGR inh: 7

High-throughput results: PubChem BioAssay, several laboratories
